Results as given in ChEMBL document CHEMBL5260843 (J Med Chem, 2019).
Active and inactive are the calls of the source. No cut-off for these calls is given here.

Experiments:
[1] = Metabolic stability in rat liver microsomes assessed as intrinsic clearance; format: ADME, Microsome; conditions: read-out: CLH
[2] = Metabolic stability in human liver microsomes assessed as intrinsic clearance; format: ADME, Microsome; conditions: read-out: CLH
MGC-803 [3] = assay: Induction of ROS generation in human MGC-803 cells at 3 uM incubated for 24 hrs by DCFH-DA staining based flow cytometry analysis (reference value: 2.2%); format: functional
MGC-803 [4] = assay: Induction of ROS generation in human MGC-803 cells at 1 uM incubated for 24 hrs by DCFH-DA staining based flow cytometry analysis (reference value: 2.2%); format: functional
MGC-803 [5] = assay: Induction of ROS generation in human MGC-803 cells at 0.3 uM incubated for 24 hrs by DCFH-DA staining based flow cytometry analysis (reference value: 2.2%); format: functional
Cullin-4A (Homo sapiens) [6] = molecular target: Cullin-4A (Homo sapiens) (UniProt Q13619); assay: Inhibition of cullin4A neddylation in human KYSE-70 cells at 0.3 to 10 uM incubated for 24 hrs by Western blot analysis; format: cell-based; conditions: KYSE-70 cell line, dose 0.3-10 µM
Sequence of Cullin-4A (Homo sapiens) (Q13619 whole entry): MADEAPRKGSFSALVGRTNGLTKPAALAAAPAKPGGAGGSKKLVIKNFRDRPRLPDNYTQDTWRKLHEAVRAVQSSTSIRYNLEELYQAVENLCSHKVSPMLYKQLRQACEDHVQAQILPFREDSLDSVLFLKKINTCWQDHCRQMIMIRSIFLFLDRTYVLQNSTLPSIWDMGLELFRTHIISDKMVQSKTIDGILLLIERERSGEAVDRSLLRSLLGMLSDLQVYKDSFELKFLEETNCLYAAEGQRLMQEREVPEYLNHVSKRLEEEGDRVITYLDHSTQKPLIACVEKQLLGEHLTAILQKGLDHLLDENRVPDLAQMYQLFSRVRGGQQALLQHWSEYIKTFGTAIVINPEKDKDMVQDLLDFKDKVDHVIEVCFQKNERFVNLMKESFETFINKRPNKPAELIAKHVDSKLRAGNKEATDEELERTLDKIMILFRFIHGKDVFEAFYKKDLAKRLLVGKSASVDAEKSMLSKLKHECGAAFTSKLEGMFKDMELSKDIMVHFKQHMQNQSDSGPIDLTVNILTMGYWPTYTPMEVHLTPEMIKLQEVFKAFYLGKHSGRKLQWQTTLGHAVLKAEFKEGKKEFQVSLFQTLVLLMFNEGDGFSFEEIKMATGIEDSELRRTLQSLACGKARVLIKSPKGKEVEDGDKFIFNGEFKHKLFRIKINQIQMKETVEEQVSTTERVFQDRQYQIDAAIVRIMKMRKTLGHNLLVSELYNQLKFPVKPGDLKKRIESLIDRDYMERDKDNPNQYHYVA
How it was run: (§1)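 Cells in 6-well plates were exposed to compound for 24 h. MGC-803 were grown in DMEM and KYSE70 in RPMI 1640, both with 10% FBS at 37 °C and 5% CO2. Lysates were made in RIPA with protease inhibitors and quantified by BCA. 30 μg protein was run on 8% SDS-PAGE and blotted to nitrocellulose. Primary antibodies were applied overnight at 4 °C, then HRP secondaries, with ECL and film detection. GAPDH was the loading control. Run three times.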

KYSE-70 cell line = assay: Inhibition of cullin2 neddylation in human KYSE-70 cells at 0.3 to 10 uM incubated for 24 hrs by Western blot analysis; format: cell-based; conditions: dose 0.3-10 µM; how it was run: as §1
Cullin-4B (Homo sapiens) = Cullin-4B (Homo sapiens) (UniProt Q13620); assay: Inhibition of cullin4B neddylation in UBC/DCN1 overactivated human MGC-803 cells at 0.3 to 10 uM incubated for 24 hrs by Western blot analysis; format: cell-based; conditions: dose 0.3-10 µM; how it was run: as §1
Sequence of Cullin-4B (Homo sapiens) (Q13620 whole entry): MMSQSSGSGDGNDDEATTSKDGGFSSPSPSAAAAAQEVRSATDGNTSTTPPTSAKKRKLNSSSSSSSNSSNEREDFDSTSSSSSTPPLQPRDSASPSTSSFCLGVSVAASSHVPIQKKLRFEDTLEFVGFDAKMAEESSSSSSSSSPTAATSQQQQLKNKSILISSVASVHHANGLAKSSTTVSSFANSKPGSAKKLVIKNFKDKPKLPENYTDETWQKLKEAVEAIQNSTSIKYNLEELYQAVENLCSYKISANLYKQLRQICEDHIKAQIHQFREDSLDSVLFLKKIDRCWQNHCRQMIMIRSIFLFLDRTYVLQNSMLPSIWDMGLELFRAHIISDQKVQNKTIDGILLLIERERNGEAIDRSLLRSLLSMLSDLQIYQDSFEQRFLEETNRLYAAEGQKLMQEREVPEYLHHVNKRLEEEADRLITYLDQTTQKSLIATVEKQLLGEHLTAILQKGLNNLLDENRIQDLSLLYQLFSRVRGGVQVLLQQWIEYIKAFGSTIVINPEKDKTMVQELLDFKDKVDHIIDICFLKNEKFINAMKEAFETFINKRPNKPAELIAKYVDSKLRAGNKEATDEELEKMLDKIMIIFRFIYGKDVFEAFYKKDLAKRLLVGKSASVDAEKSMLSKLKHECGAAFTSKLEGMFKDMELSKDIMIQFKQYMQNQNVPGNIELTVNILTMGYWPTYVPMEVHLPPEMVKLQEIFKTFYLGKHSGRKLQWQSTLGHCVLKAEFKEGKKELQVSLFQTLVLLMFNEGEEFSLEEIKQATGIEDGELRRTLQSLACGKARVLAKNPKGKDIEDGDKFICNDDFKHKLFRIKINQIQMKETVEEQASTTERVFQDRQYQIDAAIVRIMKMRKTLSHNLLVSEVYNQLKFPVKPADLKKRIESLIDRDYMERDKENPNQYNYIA

Cullin-4A (Homo sapiens) [7] = molecular target: Cullin-4A (Homo sapiens) (UniProt Q13619); assay: Inhibition of cullin4A neddylation in UBC/DCN1 overactivated human MGC-803 cells at 0.3 to 10 uM incubated for 24 hrs by Western blot analysis; format: cell-based; conditions: dose 0.3-10 µM; how it was run: as §1
MGC-803 [8] = assay: Inhibition of cullin2 neddylation in UBC/DCN1 overactivated human MGC-803 cells at 0.3 to 10 uM incubated for 24 hrs by Western blot analysis; format: cell-based; conditions: dose 0.3-10 µM; how it was run: as §1
Cullin-1 (Homo sapiens) = Cullin-1 (Homo sapiens) (UniProt Q13616); assay: Inhibition of cullin1 neddylation in UBC/DCN1 overactivated human MGC-803 cells at 10 uM incubated for 24 hrs by Western blot analysis; format: cell-based; how it was run: as §1
Sequence of Cullin-1 (Homo sapiens) (Q13616 whole entry): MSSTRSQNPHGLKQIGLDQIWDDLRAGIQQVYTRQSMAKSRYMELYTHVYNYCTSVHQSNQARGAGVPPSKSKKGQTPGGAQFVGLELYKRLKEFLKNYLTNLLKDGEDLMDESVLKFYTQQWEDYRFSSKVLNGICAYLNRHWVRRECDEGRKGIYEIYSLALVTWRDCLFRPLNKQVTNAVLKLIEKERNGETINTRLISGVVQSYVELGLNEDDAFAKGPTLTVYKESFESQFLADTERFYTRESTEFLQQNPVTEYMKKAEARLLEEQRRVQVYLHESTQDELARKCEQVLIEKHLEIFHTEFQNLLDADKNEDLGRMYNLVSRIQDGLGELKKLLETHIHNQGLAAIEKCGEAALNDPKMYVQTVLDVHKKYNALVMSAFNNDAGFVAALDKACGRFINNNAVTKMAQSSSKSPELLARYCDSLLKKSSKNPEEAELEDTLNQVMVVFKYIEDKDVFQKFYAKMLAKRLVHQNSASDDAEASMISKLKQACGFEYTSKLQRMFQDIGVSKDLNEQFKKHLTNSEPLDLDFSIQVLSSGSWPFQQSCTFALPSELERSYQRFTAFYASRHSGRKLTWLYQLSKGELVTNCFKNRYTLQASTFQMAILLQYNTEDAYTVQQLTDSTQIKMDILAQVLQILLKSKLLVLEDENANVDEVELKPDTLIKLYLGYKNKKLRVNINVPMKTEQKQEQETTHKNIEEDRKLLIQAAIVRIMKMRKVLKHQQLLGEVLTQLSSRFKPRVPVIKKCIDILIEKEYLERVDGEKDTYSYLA

MGC-803 [9] = assay: Inhibition of cullin3 neddylation in UBC/DCN1 overactivated human MGC-803 cells at 3 uM incubated for 24 hrs by Western blot analysis; format: cell-based; how it was run: as §1
[10] = molecular target: CDK6/cyclin D3 (Homo sapiens) (UniProt P30281+Q00534); assay: Inhibition of full length human CDK6/N-terminal GST fused human cyclinD3 expressed in baculovirus expression system using 5-FAMIPTSPITTTYFFFKKK-COOH as substrate at 10 uM incubated for 60 mins in presence of ATP relative to control
How it was run: (§2)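 CDK/cyclin complexes were assayed with 3 μM 5-FAM peptide substrate. ATP was 20 μM for CDK1, 30 μM for CDK2, 280 μM for CDK4, 800 μM for CDK6 and 10 μM for CDK9. Buffer was 50 mM HEPES pH 7.5, 0.0015% Brij-35, 10 mM MgCl2 and 2 mM DTT. Reactions ran 60 min at 28 °C and were stopped with EDTA. Caliper conversion values were converted to % inhibition.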

[11] = molecular target: CDK4/Cyclin D3 (Homo sapiens) (UniProt P11802+P30281); assay: Inhibition of full length human CDK4/N-terminal GST fused human cyclinD3 expressed in baculovirus expression system using 5-FAMIPTSPITTTYFFFKKK-COOH as substrate at 10 uM incubated for 60 mins in presence of ATP relative to control; how it was run: as §2
[12] = molecular target: DCN1-like protein 1/NEDD8-conjugating enzyme Ubc12 (Homo sapiens, UniProt Q96GG9); assay: Inhibition of GST-tagged DCN1 PONY domain (unknown origin)/human N-terminal acetylated UBC12 (1 to 12 residues) protein-protein interaction incubated for 1 hr by HTRF analysis; format: protein assay
Sequence of DCN1-like protein 1/NEDD8-conjugating enzyme Ubc12 (Q96GG9 whole entry, the tested form may be a part): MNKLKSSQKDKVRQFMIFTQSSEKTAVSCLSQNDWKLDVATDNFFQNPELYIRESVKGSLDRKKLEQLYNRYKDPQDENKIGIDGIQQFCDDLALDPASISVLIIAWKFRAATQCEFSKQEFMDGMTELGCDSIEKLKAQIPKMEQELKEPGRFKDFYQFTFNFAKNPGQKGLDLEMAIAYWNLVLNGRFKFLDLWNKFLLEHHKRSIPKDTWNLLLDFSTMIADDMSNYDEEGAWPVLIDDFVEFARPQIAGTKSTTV
Sequence of DCN1-like protein 1/NEDD8-conjugating enzyme Ubc12 (P61081 whole entry, further chain, the tested form may be a part): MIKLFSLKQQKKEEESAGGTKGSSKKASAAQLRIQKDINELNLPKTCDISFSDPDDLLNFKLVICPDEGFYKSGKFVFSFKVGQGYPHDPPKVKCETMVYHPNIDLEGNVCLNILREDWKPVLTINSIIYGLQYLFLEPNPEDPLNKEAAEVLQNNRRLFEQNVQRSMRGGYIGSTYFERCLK

[13] = molecular target: CDK2/Cyclin A2 (Homo sapiens) (UniProt P24941+P20248); assay: Inhibition of GST-tagged human CDK2/Cyclin A2 expressed in baculovirus infected Sf9 cells using 5-FAM-QSPKKG-CONH2 as substrate at 10 uM incubated for 60 mins in presence of ATP relative to control; how it was run: as §2
MGC-803 [14] = assay: Induction of p21 accumulation in human MGC-803 cells incubated for 24 hrs by Western blot analysis; format: functional, cell-based; conditions: dose 1-10 µM; how it was run: as §1
MGC-803 [15] = assay: Induction of p27 accumulation in human MGC-803 cells incubated for 24 hrs by Western blot analysis; format: functional, cell-based; conditions: dose 1-10 µM; how it was run: as §1
KYSE-70 [16] = assay: Induction of p21 accumulation in human KYSE-70 cells incubated for 24 hrs by Western blot analysis; format: functional, cell-based; conditions: dose 0.3-10 µM; how it was run: as §1
KYSE-70 [17] = assay: Induction of p27 accumulation in human KYSE-70 cells incubated for 24 hrs by Western blot analysis; format: functional, cell-based; conditions: dose 0.3-10 µM; how it was run: as §1
KYSE-70 [18] = assay: Upregulation of NRF2 protein expression in human KYSE-70 cells incubated for 24 hrs by Western blot analysis; format: functional, cell-based; conditions: dose 0.3-10 µM
How it was run: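 Cells were grown at 37 °C in 5% CO2 with 10% FBS, MGC-803 in DMEM and KYSE70 in RPMI 1640. They were exposed to the indicated compound concentrations for 24 h, then lysed in RIPA with protease inhibitors and quantified by BCA. 30 μg of protein was run on 8% SDS-PAGE and blotted to nitrocellulose. Primary antibody was applied overnight at 4 °C, with HRP secondary and ECL film detection. GAPDH served as the loading control; the experiment was done three times.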

[19] = Metabolic stability in human liver microsomes assessed as half life; format: ADME, Microsome
[20] = Metabolic stability in rat liver microsomes assessed as half life; format: ADME, Microsome
[21] = Metabolic stability in dog liver microsomes assessed as half life; format: ADME, Canis lupus familiaris, Microsome
[22] = molecular target: T1, DCN1-like protein 1/NEDD8-conjugating enzyme Ubc12 (Homo sapiens) (UniProt Q96GG9+P61081); conditions: dose 500.0 nM, time 1.0 hrs
T1 sequence (P61081 whole entry, looked up): as the sequence (P61081 whole entry, further chain, the tested form may be a part) above
T1 sequence (Q96GG9 whole entry, looked up): as the sequence (Q96GG9 whole entry, the tested form may be a part) above

[23] = molecular target: T1, DCN1-like protein 1/NEDD8-conjugating enzyme Ubc12 (Homo sapiens); conditions: dose 500.0 nM, time 1.0 hrs; remark: listed apart in the source
[24] = test system: Epidermal growth factor receptor (Homo sapiens), P00533 [L858R]; assay: Inhibition of human EGFR L858R mutant (669 to 1210 residues) expressed in Sf21 insect cells using 5-FAM-EEPLYWSFPAKKK-CONH2 as substrate at 10 uM incubated for 30 mins relative to control
Sequence of Epidermal growth factor receptor (Homo sapiens), P00533 [L858R] (P00533 whole entry L858R, the tested form may be a part): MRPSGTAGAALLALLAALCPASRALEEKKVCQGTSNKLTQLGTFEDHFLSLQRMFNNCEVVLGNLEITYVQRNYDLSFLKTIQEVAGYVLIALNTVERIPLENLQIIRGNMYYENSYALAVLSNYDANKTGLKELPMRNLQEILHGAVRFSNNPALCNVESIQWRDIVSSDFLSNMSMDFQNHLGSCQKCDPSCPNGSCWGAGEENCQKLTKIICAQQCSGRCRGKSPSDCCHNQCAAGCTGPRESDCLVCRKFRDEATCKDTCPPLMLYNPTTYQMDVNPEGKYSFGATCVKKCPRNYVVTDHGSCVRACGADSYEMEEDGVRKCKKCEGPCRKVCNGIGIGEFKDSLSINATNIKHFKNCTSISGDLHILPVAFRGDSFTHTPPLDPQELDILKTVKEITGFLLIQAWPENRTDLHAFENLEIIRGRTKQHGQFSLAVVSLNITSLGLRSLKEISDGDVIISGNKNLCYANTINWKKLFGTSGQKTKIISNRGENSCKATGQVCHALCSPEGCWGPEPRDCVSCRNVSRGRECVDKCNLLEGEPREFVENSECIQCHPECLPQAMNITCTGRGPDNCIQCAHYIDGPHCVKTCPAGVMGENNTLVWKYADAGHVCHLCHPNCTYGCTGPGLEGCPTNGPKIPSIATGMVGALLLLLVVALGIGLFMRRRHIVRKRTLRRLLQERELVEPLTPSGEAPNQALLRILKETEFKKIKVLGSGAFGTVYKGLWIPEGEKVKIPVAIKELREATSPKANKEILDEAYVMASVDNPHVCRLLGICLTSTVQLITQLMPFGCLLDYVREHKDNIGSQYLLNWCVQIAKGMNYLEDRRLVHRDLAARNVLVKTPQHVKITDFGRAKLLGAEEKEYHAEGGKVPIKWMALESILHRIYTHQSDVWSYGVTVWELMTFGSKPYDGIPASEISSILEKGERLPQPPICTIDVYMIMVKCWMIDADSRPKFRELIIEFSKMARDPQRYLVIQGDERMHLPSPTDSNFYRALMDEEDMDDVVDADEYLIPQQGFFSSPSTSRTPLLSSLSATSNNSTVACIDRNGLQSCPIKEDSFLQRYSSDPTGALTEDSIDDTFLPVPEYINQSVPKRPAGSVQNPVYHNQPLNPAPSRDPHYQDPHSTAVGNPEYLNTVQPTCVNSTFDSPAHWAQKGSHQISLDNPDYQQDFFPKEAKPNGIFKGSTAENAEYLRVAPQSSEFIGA

Cc1cc(Sc2nnnn2CCN(C)C)n2nc(SCc3ccc(Cl)cc3)nc2n1.Cl
CLint scaled [1]: 497 mL/min/kg
CLint scaled [2]: > 348 mL/min/kg
Activity (MGC-803 [3]): 2.6%
Activity (MGC-803 [4]): 3.8%
Activity (MGC-803 [5]): 2.8%
inhibition (Cullin-4A (Homo sapiens) [6]): inactive
inhibition (KYSE-70 cell line): inactive
inhibition (Cullin-4B (Homo sapiens)): inactive
inhibition (Cullin-4A (Homo sapiens) [7]): inactive
inhibition (MGC-803 [8]): inactive
inhibition (Cullin-1 (Homo sapiens)): Active
inhibition (MGC-803 [9]): Active
inhibition [10]: 21.8%
inhibition [11]: 4.8%
IC50 [12]: 11 nM
inhibition [13]: 20.5%
Activity (MGC-803 [14]): Dose-Dependent Effect
Activity (MGC-803 [15]): Dose-Dependent Effect
Activity (KYSE-70 [16]): Dose-Dependent Effect
Activity (KYSE-70 [17]): Dose-Dependent Effect
Activity (KYSE-70 [18]): Dose-Dependent Effect
half-life [19]: < 5 min
half-life [20]: < 5 min
half-life [21]: < 5 min
inhibition [22]: Active
inhibition [23]: Active
inhibition [24]: -0.6%
